Screening data (PubChem)
SENP8 block-1 = blocks the human protease SENP8. 330,000 compounds, 1.2% hits. Q96LD8. AID 2540. inhibition, % at 10 µM. purified SENP8, Z-RLRGG-aminoluciferin cleavage, luminescence; in the data active = inhibition above about 50%
Platelet DG rel = modulates dense granule release in human platelets. human platelet-rich plasma, SFLLRN dense granule ATP release, luminescence. inhibition, %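 (compounds screened at 7.5 µM in platelet-rich plasma)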. 300,000 compounds, 0.22% hits. AID 1663;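 active = mean replicate score, as percent of positive control, at or above 50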
SENP6 block = blocks the human protease SENP6. Q9GZR1. Recombinant SENP6 catalytic domain, aminoluciferin luminescence. inhibition, % at 10 µM. 330,000 compounds, 1.8% hits;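 active = inhibition above about 50% at the single tested dose, limit read from the data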
SENP7 block = blocks the human protease SENP7 | Q9BQF6 | recombinant SENP7, Z-RLRGG-aminoluciferin luminescence, 40 min | inhibition, % at 5 µM | 330,000 compounds, 1.5% hits;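 active = inhibition above about 50% at the single test dose, limit read from the data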
Target sequence (Q9BQF6 706-1050 limits assumed): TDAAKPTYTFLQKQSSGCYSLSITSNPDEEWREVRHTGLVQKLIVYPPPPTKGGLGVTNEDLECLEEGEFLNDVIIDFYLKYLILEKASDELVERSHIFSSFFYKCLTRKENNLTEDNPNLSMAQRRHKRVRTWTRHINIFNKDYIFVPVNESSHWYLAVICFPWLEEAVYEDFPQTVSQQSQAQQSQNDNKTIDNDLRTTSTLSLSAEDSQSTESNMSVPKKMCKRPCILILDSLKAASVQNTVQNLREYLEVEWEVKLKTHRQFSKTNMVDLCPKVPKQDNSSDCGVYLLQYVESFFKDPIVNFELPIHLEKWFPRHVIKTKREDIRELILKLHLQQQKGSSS
SENP8 block-2 = blocks human SENP8 cleavage of Nedd8 substrate; Q96LD8; recombinant SENP8, Nedd8 substrate fluorescence; inhibition, % at 20 µM; 360,000 compounds, 0.64% hits; AID 602440; in the data active = inhibition mostly above about 40%, no sharp cut-off; inactive = mostly below about 27%
SENP1 FRET inh = blocks the human SENP1 SUMO protease catalytic domain; 360,000 compounds, 0.21% hits; Q9P0U3; recombinant SENP1 catalytic domain, CyPet-SUMO1-YPet FRET cleavage; inhibition, % at 10 µM;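 active = inhibition at least 30% at 10 µM, raw YFP signal under a set limit, fluorescence ratio 0.5 to 1.5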
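Test system: hSENP1 catalytic domain, recombinant; Amount: 20 pM final SENP1 enzyme; Medium: Tris pH 8 buffer plus EDTA, NaCl, BME, BSA, NP40, catalase; Schedule: 50 min enzyme reaction, room temperature, light-protected; Technique: FRET fluorescence in CFP and YFP emission channels; Controls: no-enzyme wells low, DMSO-plus-enzyme wells high control.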
SENP8 conf = confirmation of human SENP8 protease inhibitors. shares compounds with SENP7 block. Recombinant SENP8, Z-RLRGG-aminoluciferin luminescence, 60 min. inhibition, % at 12.5 µM. 6,200 compounds, 40% hits;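 active = mean inhibition across replicates above about 50%, limit read from the data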
SENP6 confirm = human SENP6 inhibition, confirmed; recombinant SENP6, Z-RLRGG-aminoluciferin luminescence; inhibition, % at 12.5 µM; AID 488915; shares compounds with SENP7 block; 6,200 compounds, 58% hits
SENP7 confirm = human SENP7 inhibition, confirmed | 6,200 compounds, 69% hits | inhibition, % at 12.5 µM | recombinant SENP7, Z-RLRGG-aminoluciferin luminescence, 40 min | shares compounds with SENP7 block
Casp3 select = selectivity test for SENP inhibitors: human caspase-3 inhibition; shares compounds with SENP7 block; purified caspase-3, Z-DEVD-aminoluciferin luminescence, 60 min; inhibition, % at 12.5 µM; 6,200 compounds, 60% hits;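 active = mean inhibition above about 50%, limit read from the data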
Target sequence (P42574 28-227 limits assumed): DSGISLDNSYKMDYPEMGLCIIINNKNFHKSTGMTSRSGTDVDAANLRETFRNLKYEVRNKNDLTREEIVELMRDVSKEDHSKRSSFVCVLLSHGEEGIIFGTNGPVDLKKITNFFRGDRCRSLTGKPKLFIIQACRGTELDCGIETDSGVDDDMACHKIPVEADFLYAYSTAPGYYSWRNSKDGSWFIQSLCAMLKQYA
Luc interf = counter-screen for SENP inhibitors: luminescence interference. 6,200 compounds, 39% hits. shares compounds with SENP7 block. inhibition, % at 12.5 µM. Pre-incubated SENP8/Z-RLRGG-aminoluciferin, luciferase luminescence interference. AID 488919;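 active = mean inhibition above about 50% when retested at one dose, limit read from the data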
Large screens that a line does not name were inactive (follow-up assays come after a bar, where shown). Only some compounds are listed: those with a hit (about 2.6% of all), similar ones and a draw of the others.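 Rule for the calls, unless noted: active = mean inhibition above about 50% in the one-dose retest (limit read from the data); inactive = the rest.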

O=C(NCc1ccccc1)C(=O)c1cn(CC(=O)N2CCOCC2)c2ccccc12	SENP7 block 55 | SENP8 conf inactive | SENP6 confirm inactive | SENP7 confirm inactive | Casp3 select inactive | Luc interf inactive
Clc1ccc2nc(N3CCCCC3)[nH]c2c1	SENP6 block 59, SENP7 block 52 | SENP8 conf inactive | SENP6 confirm inactive | SENP7 confirm 80 | Casp3 select 72 | Luc interf 59
CN1C(=O)C(CC(=O)O)S/C1=N\N=C\c1ccc(O)cc1O (stereo not given)	SENP6 block 61 | SENP8 conf inactive | SENP6 confirm inactive | SENP7 confirm 74 | Casp3 select 80 | Luc interf inactive
Clc1cccc(-c2nc(-c3ccc(-c4nn[nH]n4)cc3)no2)c1	SENP8 block-1 94.7, SENP6 block 99.3, SENP7 block 79.2 (no result: Platelet DG rel) | SENP8 conf 96.9 | SENP6 confirm 97.2 | SENP7 confirm 100.3 | Casp3 select 83.3 | Luc interf 88.9
S=C(c1ccc(OCc2ccccc2)cc1)N1CCCC1	SENP6 block 60, SENP7 block 61 | SENP8 conf inactive | SENP6 confirm inactive | SENP7 confirm 55 | Casp3 select inactive | Luc interf inactive
Nc1nc(N)c(N=Nc2ccccc2)c(=O)[nH]1	none (no result: SENP8 block-1, Platelet DG rel, SENP6 block, SENP7 block)
CCOC(=O)N1CCN(C(=O)Nc2cccc3ccccc23)CC1	SENP6 block 52 | SENP8 conf inactive | SENP6 confirm inactive | SENP7 confirm inactive | Casp3 select inactive | Luc interf inactive
CC1(C(=O)NS(=O)(=O)Cc2ccccc2)CCN1C(=O)C1(c2ccc(Cl)cc2)CCC1 (stereo not given)	none (no result: SENP8 block-1, Platelet DG rel, SENP6 block, SENP7 block)
Cc1ccc(/C=N/N=C/c2ccc(C)cc2)cc1	none
Cc1ccc(/C=N/c2sc3c(c2C#N)CCCCC3)o1	SENP8 block-1 87.3, SENP6 block 97.0 | SENP8 conf 94.3 | SENP6 confirm 95.3 | SENP7 confirm 99.7 | Casp3 select 68.6 | Luc interf 77.3
CCN1C(=O)/C(=C/C=C2/SCCN2C)SC1=S	SENP6 block 80, SENP7 block 77, SENP8 block-2 47 | SENP8 conf inactive | SENP6 confirm inactive | SENP7 confirm inactive | Casp3 select inactive | Luc interf inactive
CCc1ccc(OCc2nc(-c3ccccn3)no2)c(Br)c1	SENP8 block-1 90.5, SENP6 block 92.9, SENP7 block 90.9 | SENP8 conf 95.1 | SENP6 confirm 96.3 | SENP7 confirm 100.9 | Casp3 select 87.1 | Luc interf 79.1
CN(C(=O)N1CCN(S(=O)(=O)c2ccccc2)CC1)c1ccccc1	none
COC(=O)c1cc(/C=C/c2ccccc2)on1	none
COc1ccc(-c2coc3c(C(=O)NCc4cccs4)cccc23)c(C)c1	none (no result: SENP8 block-1, Platelet DG rel, SENP6 block, SENP7 block)
COc1ccc(N)c2c1C(=O)c1ccccc1C2=O	none (no result: SENP8 block-1, SENP6 block, SENP7 block)
CCOC(=O)c1cnc2c(-c3ccccc3)cnn2c1N	SENP7 block 72 | SENP8 conf inactive | SENP6 confirm inactive | SENP7 confirm inactive | Casp3 select inactive | Luc interf inactive
O=C(O)c1ccc(N/N=C/c2cccc(F)c2)cc1	SENP8 block-1 97, SENP6 block 100, SENP7 block 84 | SENP8 conf 100 | SENP6 confirm 100 | SENP7 confirm 104 | Casp3 select 98 | Luc interf 99
Oc1ccccc1-c1cc(-c2ccccc2)no1	SENP8 block-1 85.9, SENP6 block 84.2, SENP7 block 95.6 | SENP8 conf 87.1 | SENP6 confirm 88.0 | SENP7 confirm 101.2 | Casp3 select 83.9 | Luc interf 64.5
O=C(O)CCCC(=O)Nc1ccc(OCc2nc3ccccc3s2)cc1	none
CCC1(CC)CNC(=O)NC1	none (no result: SENP8 block-1, Platelet DG rel, SENP6 block, SENP7 block)
COc1cccc(CNC(=O)c2ccc(COc3ccccc3)cc2)c1	none
Cc1ccc(-n2cc(C(=O)c3ccc4ccccc4c3O)cn2)cc1	none
COc1ccccc1/C=N/N1C(=O)c2cccc3cccc(c23)C1=O	none
CCOc1ccc(/C=C2\CCc3ccccc3C2=O)cc1	SENP8 block-1 95, SENP6 block 97, SENP7 block 99 | SENP8 conf inactive | SENP6 confirm 88 | SENP7 confirm inactive | Casp3 select inactive | Luc interf inactive
CC1(c2ccc3c(c2)OCCCO3)NC(=O)N(CC(=O)Nc2cccc(C#N)c2)C1=O (stereo not given)	none (no result: Platelet DG rel)
CS(=O)(=O)N1CCN(c2nc3ccc(Cl)cc3s2)CC1	none
Cc1ccc(OCc2cc(C(=O)NC3CCc4ccccc43)no2)cn1 (stereo not given)	none
COCCN1C(=O)COc2ccccc2C1C(=O)NC1CCCCC1 (stereo not given)	none (no result: SENP8 block-1, Platelet DG rel, SENP6 block, SENP7 block)
Nc1c(C(=O)O)ccc2c1C(=O)c1ccccc1C2=O	SENP8 block-1 54 | SENP8 conf 69 | SENP6 confirm 66 | SENP7 confirm 83 | Casp3 select 79 | Luc interf 73
O=C(O)c1cccc(OCc2ccccc2Cl)c1	SENP8 block-1 79, SENP6 block 94, SENP7 block 75 | SENP8 conf 86 | SENP6 confirm 86 | SENP7 confirm 97 | Casp3 select 82 | Luc interf 89
COc1ccc(C(CC(=O)c2ccc(O)cc2)S(=O)(=O)c2ccc(C)cc2)cc1 (stereo not given)	SENP7 block 55.2 | SENP8 conf 52.0 | SENP6 confirm inactive | SENP7 confirm 69.3 | Casp3 select inactive | Luc interf 58.3
CCN1CCN(c2ccc(S(=O)(=O)N3CCOCC3)cc2NC(=O)C(C)Oc2ccc(Cl)cc2)CC1 (stereo not given)	none
O=C1c2ccccc2C(=O)C1(CO)c1ccc(OC(F)F)cc1	SENP8 block-1 94, SENP6 block 94 | SENP8 conf inactive | SENP6 confirm 98 | SENP7 confirm 103 | Casp3 select 96 | Luc interf 57
COc1ccc(C(=O)C(=O)N2CCN(c3ccccc3F)CC2)cc1	none (no result: SENP8 block-1, Platelet DG rel, SENP6 block, SENP7 block)
COc1ccc2oc(=N)c(C(=O)Nc3ccccc3Cl)cc2c1	SENP7 block 61 | SENP8 conf inactive | SENP6 confirm inactive | SENP7 confirm inactive | Casp3 select inactive | Luc interf inactive
Cc1cc(C(=O)COC(=O)c2ccc(Cl)c(S(N)(=O)=O)c2)c(C)n1CC1CCCO1 (stereo not given)	none
COc1ccc2nc(N3C(=O)CNC3=S)sc2c1	none
N#Cc1c(NC(=O)c2ccc(Br)o2)n(-c2ccccc2)c2nc3ccccc3nc12	SENP8 block-1 92.6, SENP7 block 76.6 | SENP8 conf inactive | SENP6 confirm 90.4 | SENP7 confirm 82.5 | Casp3 select inactive | Luc interf inactive
